Measurements: ChEMBL document CHEMBL3751664, “Design, Synthesis, and Identification of Silicon Incorporated Oxazolidinone Antibiotics with Improved Brain Exposure” (ACS Med Chem Lett, 2015)
Converted amounts (≈) assume the structure as drawn.

Columns and labels:
[1] = Solubility of compound at pH 1.2 by HPLC analysis; format: physicochemical; details: buffer
[2] = Solubility of compound at pH 2.2 by HPLC analysis; format: physicochemical; details: buffer
[3] = Solubility of compound at pH 4.5 by HPLC analysis; format: physicochemical; details: buffer
[4] = Solubility of compound at pH 7.4 by HPLC analysis; format: physicochemical; details: buffer
[5] = Solubility of compound at pH 10.2 by HPLC analysis; format: physicochemical; details: buffer
[6] = test system: Plasma; assay: Metabolic stability in rat plasma by LC-MS/MS analysis; format: ADME, cell-free
Outline: (§1)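 Plasma stability is expressed as % compound remaining after incubation in plasma.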

[7] = test system: Plasma; assay: Metabolic stability in human plasma by LC-MS/MS analysis; format: ADME, cell-free; outline: as §1
[8] = Metabolic stability in mouse liver microsomes after 30 mins by LC-MS/MS analysis; format: ADME; details: read-out: Stability
Outline: (§2)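 Compounds are incubated with liver microsomes for 30 min, and the result is expressed as % parent remaining (% metabolic stability).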

[9] = Metabolic stability in rat liver microsomes after 30 mins by LC-MS/MS analysis; format: ADME; details: read-out: Stability; outline: as §2
[10] = Metabolic stability in human liver microsomes after 30 mins by LC-MS/MS analysis; format: ADME; details: read-out: Stability; outline: as §2
[11] = Cmax in BALB/c mouse brain at 10 mg/kg, po by LC-MS/MS analysis; format: ADME, organism-based; parameters: dose 10 mg/kg, route oral
Outline: (§3)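 Single oral 10 mg/kg dose, with 2 animals per group. Brain and plasma sampled; brain Cmax is reported as μg/g and brain AUC0-t and AUC0-inf as μg·h/g. Brain-to-plasma ratios are derived from AUC values, and also from Cmax.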

[12] = test system: Brain; assay: AUC (0 to t) in BALB/c mouse brain at 10 mg/kg, po by LC-MS/MS analysis; format: ADME, organism-based; details: in vivo; outline: as §3
[13] = test system: Brain; assay: AUC (0 to infinity) in BALB/c mouse brain at 10 mg/kg, po by LC-MS/MS analysis; format: ADME, organism-based; parameters: dose 10 mg/kg, time infinity, route oral; details: in vivo; outline: as §3
[14] = Cmax in BALB/c mouse plasma at 10 mg/kg, po by LC-MS/MS analysis; format: ADME, organism-based; parameters: dose 10 mg/kg, route oral; outline: as §3
[15] = AUC (0 to t) in BALB/c mouse plasma at 10 mg/kg, po by LC-MS/MS analysis; format: ADME, organism-based; outline: as §3
[16] = AUC (0 to infinity) in BALB/c mouse plasma at 10 mg/kg, po by LC-MS/MS analysis; format: ADME, organism-based; parameters: dose 10 mg/kg, time infinity, route oral; outline: as §3
[17] = Ratio of Cmax in brain to plasma in BALB/c mouse at 10 mg/kg, po; format: ADME, organism-based; outline: as §3
[18] = Ratio of AUC (0 to t) in brain to plasma in BALB/c mouse at 10 mg/kg, po; format: ADME, organism-based; outline: as §3
[19] = Ratio of AUC (0 to infinity) in brain to plasma in BALB/c mouse at 10 mg/kg, po; format: ADME, organism-based; outline: as §3
[20] = test system: Streptococcus pneumoniae; assay: Antibacterial activity against Streptococcus pneumoniae ATCC 49619 by microbroth dilution method; format: functional
Outline: (§4)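 MIC is determined by broth microdilution and expressed in μg/mL.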

[21] = test system: Streptococcus pneumoniae; assay: Antibacterial activity against Streptococcus pneumoniae ATCC 6303 by microbroth dilution method; format: functional; outline: as §4
[22] = test system: Streptococcus pneumoniae; assay: Antibacterial activity against linezolid-resistant Streptococcus pneumoniae 6303 by microbroth dilution method; format: functional; outline: as §4
[23] = test system: Streptococcus pneumoniae; assay: Antibacterial activity against pencillin-resistant erm+ve Streptococcus pneumoniae ATCC 700904 by microbroth dilution method; format: functional; outline: as §4
[24] = test system: Neisseria meningitidis; assay: Antibacterial activity against clinical isolate Neisseria meningitidis E-63 by microbroth dilution method; format: functional
Outline: (§5)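 Minimum inhibitory concentration (MIC) read by broth microdilution and reported in μg/mL. The same microbroth screen was run on the broader panel of facultative bacteria.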

[25] = test system: Neisseria meningitidis; assay: Antibacterial activity against clinical isolate Neisseria meningitidis M-1 by microbroth dilution method; format: functional; outline: as §5
[26] = test system: Neisseria meningitidis; assay: Antibacterial activity against clinical isolate Neisseria meningitidis 306 by microbroth dilution method; format: functional; outline: as §5
[27] = test system: Neisseria meningitidis; assay: Antibacterial activity against clinical isolate Neisseria meningitidis E-95 by microbroth dilution method; format: functional; outline: as §5
[28] = test system: Neisseria meningitidis; assay: Antibacterial activity against clinical isolate Neisseria meningitidis 184 by microbroth dilution method; format: functional; outline: as §5
[29] = Plasma protein binding in human; format: ADME, cell-free; details: read-out: PPB (converted)

SMILES | solubility [1] | solubility [2] | solubility [3] | Stability [6] | Stability [7] | remaining at 0.5 h [8] | remaining at 0.5 h [9] | remaining at 0.5 h [10] | Cmax [11] | AUCt [12] | AUC [13] | Cmax [14] | AUC(0-t) [15] | AUC(0-inf) [16] | MIC [22] | MIC [24] | MIC [25] | MIC [26] | MIC [27] | MIC [28] | also measured
COC(=S)NC[C@H]1CN(c2ccc(N3CC[Si](C)(C)CC3)c(F)c2)C(=O)O1 | 48 µM (≈ 19.8 µg/mL) | 47 µM (≈ 19.3 µg/mL) | 9 µM (≈ 3.7 µg/mL) | 100% | 100% | 15.2% | 5.7% | 43% | 1470 ng/g | 3.11 µg·h/g | 3.24 µg·h/g | 370 ng/mL | 870 ng·h/mL | 930 ng·h/mL | 32 µg/mL (≈ 77.8 µM) | 32 µg/mL (≈ 77.8 µM) | 32 µg/mL (≈ 77.8 µM) | 32 µg/mL (≈ 77.8 µM) | 32 µg/mL (≈ 77.8 µM) | 32 µg/mL (≈ 77.8 µM) | solubility [4]: 2 µM (≈ 0.823 µg/mL); solubility [5]: 2 µM (≈ 0.823 µg/mL); Kp [17]: 3.96; Kp [18]: 3.57; Kp [19]: 3.49; MIC [20]: 4 µg/mL (≈ 9.72 µM); MIC [21]: 4 µg/mL (≈ 9.72 µM); MIC [23]: 4 µg/mL (≈ 9.72 µM)
CC(=O)NC[C@H]1CN(c2cc(F)c(N3CC[Si](C)(C)CC3)c(F)c2)C(=O)O1 | 48 µM (≈ 19.1 µg/mL) | 43 µM (≈ 17.1 µg/mL) | 20 µM (≈ 7.95 µg/mL) | 94.7% | 100% | 68.4% | 9.6% | 69.8% | 5580 ng/g | 14.74 µg·h/g | 16.44 µg·h/g | 2020 ng/mL | 5800 ng·h/mL | 6210 ng·h/mL | > 32 µg/mL | > 32 µg/mL | > 32 µg/mL | > 32 µg/mL | > 32 µg/mL | > 32 µg/mL | solubility [4]: 17 µM (≈ 6.76 µg/mL); solubility [5]: 20 µM (≈ 7.95 µg/mL); fraction unbound [29]: 0.004; Kp [17]: 2.76; Kp [18]: 2.54; Kp [19]: 2.65; MIC [20]: 16 µg/mL (≈ 40.3 µM); MIC [21]: 8 µg/mL (≈ 20.1 µM); MIC [23]: 16 µg/mL (≈ 40.3 µM)
CC(=O)NC[C@H]1CN(c2ccc(N3CC[Si](C)(C)CC3)c(F)c2)C(=O)O1 | 50 µM (≈ 19 µg/mL) | 50 µM (≈ 19 µg/mL) | 41 µM (≈ 15.6 µg/mL) | 97.3% | 100% | 40.8% | 10.8% | 48.9% | 1330 ng/g | 3.01 µg·h/g | 3.05 µg·h/g | 1050 ng/mL | 1780 ng·h/mL | 1800 ng·h/mL | > 32 µg/mL | 32 µg/mL (≈ 84.3 µM) | > 32 µg/mL | > 32 µg/mL | > 32 µg/mL | > 32 µg/mL | solubility [4]: 40 µM (≈ 15.2 µg/mL); solubility [5]: 41 µM (≈ 15.6 µg/mL); fraction unbound [29]: 0.0567; Kp [17]: 1.27; Kp [18]: 1.69; Kp [19]: 1.69; MIC [20]: 8 µg/mL (≈ 21.1 µM); MIC [21]: 4 µg/mL (≈ 10.5 µM); MIC [23]: 4 µg/mL (≈ 10.5 µM)
CC(=O)NC[C@H]1CN(c2ccc(N3CCOCC3)c(F)c2)C(=O)O1 [LINEZOLID] | – | – | – | 100% | 100% | 100% | 88.3% | 100% | 450 ng/g | 0.83 µg·h/g | 0.9 µg·h/g | 3650 ng/mL | 7580 ng·h/mL | 7700 ng·h/mL | 32 µg/mL (≈ 94.9 µM) | 8 µg/mL (≈ 23.7 µM) | 8 µg/mL (≈ 23.7 µM) | 8 µg/mL (≈ 23.7 µM) | 8 µg/mL (≈ 23.7 µM) | 8 µg/mL (≈ 23.7 µM) | fraction unbound [29]: 0.74
